What was measured:
Assay type in all cases: functional
[1] = tested on: LOX IMVI; experiment: Cytotoxicity against human LOXIMVI cells assessed as cell growth at 10^-4 M after 48 hrs by SRB assay; settings: read-out: Activity
[2] = tested on: NCI-H322M; experiment: Cytotoxicity against human NCI-H322M cells assessed as cell growth at 10^-7 M after 48 hrs by SRB assay; settings: read-out: Activity
[3] = tested on: EKVX; experiment: Cytotoxicity against human EKVX cells assessed as cell growth at 10^-7 M after 48 hrs by SRB assay; settings: read-out: Activity
In short: (§1)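 NCI-60 screen: lines kept in RPMI 1640 with 5% FBS, seeded at 5000–40,000 cells/well by doubling time, preincubated 24 h at 37 °C in 5% CO2. Time-zero plates TCA-fixed at drug addition. DMSO stocks diluted in medium, 48 h exposure. Fixation in cold TCA (final 10% adherent, 16% suspension), 0.4% SRB stain, solubilised in 10 mM Tris base, A515. Percent growth computed against control and time-zero.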

[4] = tested on: SNB-75; experiment: Cytotoxicity against human SNB75 cells assessed as cell growth at 10^-5 M after 48 hrs by SRB assay; settings: SNB-75, 48 h, read-out: Activity
[5] = tested on: OVCAR-3; experiment: Cytotoxicity against human OVCAR3 cells assessed as cell growth at 10^-6 M after 48 hrs by SRB assay; settings: OVCAR-3, 48 h, read-out: Activity
[6] = tested on: SK-MEL-28; experiment: Cytotoxicity against human SK-MEL-28 cells assessed as cell growth at 10^-5 M after 48 hrs by SRB assay; settings: SK-MEL-28, 48 h, read-out: Activity
[7] = tested on: M14; experiment: Cytotoxicity against human M14 cells assessed as cell growth at 10^-4 M after 48 hrs by SRB assay; settings: M14, 48 h, read-out: Activity
[8] = tested on: RXF 393; experiment: Growth inhibition of human RXF393 cells after 48 hrs by SRB assay; settings: RXF 393, 48 h
In short: (§2)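 Adherent NCI-60 lines grown in RPMI 1640 with 5% FBS, seeded at 5000–40,000 cells/well, and preincubated 24 h at 37 °C, 5% CO2. Compound, stocked in DMSO, given either once at 10^-5 M or at five 10-fold dilutions for 48 h. Cells fixed with cold TCA (final 10%), stained with 0.4% SRB, and read at 515 nm. GI50 taken as 50% reduction in net protein increase versus time-zero and control plates.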

[9] = tested on: SW-620; experiment: Cytotoxicity against human SW620 cells assessed as cell growth at 10^-5 M after 48 hrs by SRB assay; settings: SW-620, 48 h, read-out: Activity
[10] = tested on: A498; experiment: Cytotoxicity against human A498 cells assessed as cell growth at 10^-6 M after 48 hrs by SRB assay; settings: A498, 48 h, read-out: Activity; in short: as §1
[11] = tested on: SW-620; experiment: Growth inhibition of human SW620 cells after 48 hrs by SRB assay; settings: SW-620, 48 h; for CC50: read-out: LC50 (the source's name); in short: as §2
[12] = tested on: COLO; experiment: Cytotoxicity against human COLO […] cells assessed as cell growth at 10^-8 M after 48 hrs by SRB assay; settings: read-out: Activity; in short: as §1
[13] = tested on: Malme-3M; experiment: Growth inhibition of human MALME-3M cells after 48 hrs by SRB assay; settings: for CC50: read-out: LC50 (the source's name); in short: as §2
[14] = tested on: SK-MEL-2; experiment: Cytotoxicity against human SK-MEL-2 cells assessed as cell growth at 10^-5 M after 48 hrs by SRB assay; settings: SK-MEL-2, 48 h, read-out: Activity
[15] = tested on: MDA-MB-435; experiment: Cytotoxicity against human MDA-MB-435 cells assessed as cell growth at 10^-4 M after 48 hrs by SRB assay; settings: MDA-MB-435, 48 h, read-out: Activity
[16] = tested on: OVCAR-8; experiment: Cytotoxicity against human OVCAR8 cells assessed as cell growth at 10^-8 M after 48 hrs by SRB assay; settings: OVCAR-8, 48 h, read-out: Activity
[17] = tested on: A498; experiment: Growth inhibition of human A498 cells after 48 hrs by SRB assay; settings: A498, 48 h
In short: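 Same 48 h NCI-60 five-dose SRB protocol. Adherent lines were fixed with cold TCA at 10% final; suspension lines such as CCRF-CEM were fixed with 16% final TCA. Stain was 0.4% SRB in 1% acetic acid for 10 min, solubilized in 10 mM Tris base and read at 515 nm. GI50 came from log concentration–growth curves, solving [(Ti−Tz)/(C−Tz)]×100 = 50.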

[18] = tested on: OVCAR-4; experiment: Cytotoxicity against human OVCAR4 cells assessed as cell growth at 10^-7 M after 48 hrs by SRB assay; settings: OVCAR-4, 48 h, read-out: Activity
[19] = tested on: SF-295; experiment: Cytotoxicity against human SF295 cells assessed as cell growth at 10^-8 M after 48 hrs by SRB assay; settings: SF-295, 48 h, read-out: Activity
[20] = tested on: SF-268; experiment: Cytotoxicity against human SF268 cells assessed as cell growth at 10^-8 M after 48 hrs by SRB assay; settings: SF-268, 48 h, read-out: Activity
[21] = tested on: IGROV-1; experiment: Cytotoxicity against human IGROV1 cells assessed as cell growth at 10^-8 M after 48 hrs by SRB assay; settings: IGROV-1, 48 h, read-out: Activity
[22] = tested on: SK-MEL-28; experiment: Growth inhibition of human SK-MEL-28 cells after 48 hrs by SRB assay; settings: SK-MEL-28, 48 h; for CC50: read-out: LC50 (the source's name); in short: as §2
[23] = tested on: UACC-62; experiment: Cytotoxicity against human UACC62 cells assessed as cell growth at 10^-6 M after 48 hrs by SRB assay; settings: UACC-62, 48 h, read-out: Activity
[24] = tested on: HOP-92; experiment: Growth inhibition of human HOP92 cells after 48 hrs by SRB assay; settings: HOP-92, 48 h; for CC50: read-out: LC50 (the source's name); in short: as §2
[25] = tested on: HT-29; experiment: Growth inhibition of human HT-29 cells after 48 hrs by SRB assay; settings: HT-29, 48 h; in short: as §2
[26] = tested on: MDA-MB-435; experiment: Cytotoxicity against human MDA-MB-435 cells assessed as cell growth at 10^-6 M after 48 hrs by SRB assay; settings: MDA-MB-435, 48 h, read-out: Activity
[27] = tested on: NCI-H460; experiment: Growth inhibition of human NCI-H460 cells after 48 hrs by SRB assay; settings: NCI-H460, 48 h; for CC50: read-out: LC50 (the source's name); in short: as §2
[28] = tested on: HCC 2998; experiment: Growth inhibition of human HCC2998 cells after 48 hrs by SRB assay; settings: HCC 2998, 48 h; in short: as §2

Structure (SMILES): COc1ccc(-c2nn3cc(-c4ccc(O)cc4O)nc3s2)cc1
- growth at 100 µM [1]: -4%
- growth at 0.1 µM [2]: 83%
- growth at 0.1 µM [3]: 92%
- growth at 10 µM [4]: -66%
- growth at 1 µM [5]: 89%
- growth at 10 µM [6]: 3%
- growth at 100 µM [7]: -49%
- GI50 [8]: 1.09 µM
- LC50 [8]: 5.74 µM
- TGI [8]: 2.5 µM
- growth at 10 µM [9]: 26%
- growth at 1 µM [10]: 34%
- GI50 [11]: 3.96 µM
- TGI [11]: > 100 µM
- CC50 [11]: > 100 µM
- growth at 0.01 µM [12]: 104%
- GI50 [13]: 1.32 µM
- TGI [13]: 4.7 µM
- CC50 [13]: > 100 µM
- growth at 10 µM [14]: 9%
- growth at 100 µM [15]: -38%
- growth at 0.01 µM [16]: 102%
- GI50 [17]: 0.365 µM
- LC50 (concentration giving 50% net cell kill) [17]: > 100 µM
- TGI [17]: 2.56 µM
- growth at 0.1 µM [18]: 88%
- growth at 0.01 µM [19]: 95%
- growth at 0.01 µM [20]: 97%
- growth at 0.01 µM [21]: 96%
- GI50 [22]: 2.14 µM
- TGI [22]: 12.4 µM
- CC50 [22]: > 100 µM
- growth at 1 µM [23]: 81%
- GI50 [24]: 0.231 µM
- TGI [24]: 2.68 µM
- CC50 [24]: > 100 µM
- GI50 [25]: 2.95 µM
- LC50 (concentration killing 50% of cells) [25]: > 100 µM
- TGI [25]: 20.2 µM
- growth at 1 µM [26]: 76%
- GI50 [27]: 2.02 µM
- CC50 [27]: > 100 µM
- GI50 [28]: 4.37 µM
- LC50 (concentration causing 50% net cell kill) [28]: > 100 µM
- TGI [28]: 84.4 µM

Structure (SMILES): COc1ccc(-c2nn3cc(-c4cccc(N)c4)nc3s2)cc1
- growth at 100 µM [1]: -29%
- growth at 0.1 µM [2]: 95%
- growth at 0.1 µM [3]: 72%
- growth at 10 µM [4]: -24%
- growth at 1 µM [5]: 86%
- growth at 10 µM [6]: 28%
- growth at 100 µM [7]: -54%
- GI50 [8]: 1.38 µM
- LC50 [8]: 20.9 µM
- TGI [8]: 4.66 µM
- growth at 10 µM [9]: 40%
- growth at 1 µM [10]: 53%
- GI50 [11]: 6.08 µM
- TGI [11]: 76.6 µM
- CC50 [11]: > 100 µM
- growth at 0.01 µM [12]: 103%
- GI50 [13]: 1.74 µM
- TGI [13]: 6.5 µM
- CC50 [13]: 47.3 µM
- growth at 10 µM [14]: 39%
- growth at 100 µM [15]: -53%
- growth at 0.01 µM [16]: 104%
- GI50 [17]: 1.11 µM
- LC50 (concentration giving 50% net cell kill) [17]: 45.2 µM
- TGI [17]: 5.73 µM
- growth at 0.1 µM [18]: 92%
- growth at 0.01 µM [19]: 95%
- growth at 0.01 µM [20]: 100%
- growth at 0.01 µM [21]: 102%
- GI50 [22]: 3.76 µM
- TGI [22]: 26 µM
- CC50 [22]: > 100 µM
- growth at 1 µM [23]: 71%
- GI50 [24]: 0.114 µM
- TGI [24]: 0.989 µM
- CC50 [24]: 87.2 µM
- GI50 [25]: 4.27 µM
- LC50 (concentration killing 50% of cells) [25]: > 100 µM
- TGI [25]: 23.2 µM
- growth at 1 µM [26]: 77%
- GI50 [27]: 3.36 µM
- TGI [27]: 28.9 µM
- CC50 [27]: > 100 µM
- GI50 [28]: 1.08 µM
- LC50 (concentration causing 50% net cell kill) [28]: > 100 µM
- TGI [28]: > 100 µM
